Laboratory results from PMC5237706 (Acta Pharmaceutica Sinica. B, 2016).
Like-named read-outs stand apart in the source and are kept apart here.

Key:
[1] = system: lipid peroxidation in the energized hepatic mitochondria; experiment: Mitochondrial lipid peroxidation induced by FeCl2/ascorbate; type: biochemical, rat; settings: for inhibition of lipid peroxidation at 6 μmol/L: Fig. 1B
In short: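 Rat liver mitochondria (1 mg/mL, standard medium pH 7.4) with test compound (6 μmol/L). Peroxidation started with FeCl2 20 μmol/L/ascorbate 100 μmol/L and run 30 min. TCA-TBA-HCl stock plus 0.02% BHT added, then heated 15 min in a hot-water bath, cooled and centrifuged. A532 read; MDA calculated with ε532=1.5×10^5 mol/(L·cm). Three independent experiments.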

[2] = system: human hepatoma HepG2 cells; experiment: Antiproliferative activity, SRB assay, HepG2; type: cell-based; settings: for TI 24 h / TI 48 h: TI=IC50 L02 normal cell/IC50 HepG2 cancer cell
In short: (§1)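 Cells seeded at 5×10^4/well and grown 24 h, then exposed to test compound (DMSO stock) for 24 h or 48 h. Processed by standard SRB method with absorbance at 540 nm. IC50 from log plot of percent of control vs concentration. HepG2 kept in RPMI 1640; L02 and WI38 in DMEM; all with 10% FBS, 1% penicillin–streptomycin, 37 °C, 5% CO2. TI = IC50 normal cells / IC50 HepG2.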

human hepatic L02 cells = experiment: Antiproliferative activity, SRB assay, L02; type: cell-based
In short: as §1

[3] = system: diploid human WI38 fibroblasts; experiment: Antiproliferative activity, SRB assay, WI38; type: cell-based
In short: as §1

[4] = system: energized hepatic mitochondria (mPTP opening); experiment: Mitochondrial swelling; type: biochemical, rat; settings: Fig. 5B; for induction of mitochondrial swelling at 10 μmol/L: 10 μmol/L alone
In short: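 Energized rat hepatic mitochondria (1 mg/mL) in sucrose/HEPES/glutamate/malate medium, pH 7.4. Swelling followed as apparent A540 change after adding test compound (concentration series; 10 μmol/L alone or with Ca2+ 0.1 μmol/L). CsA 1 μmol/L added to suspensions containing 20 μmol/L compound. […]; mean±SEM of three independent experiments.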

[5] = system: cyt c release from energized mitochondria; experiment: Cyt c release from mitochondria; type: biochemical, rat; settings: Fig. 7D
[6] = system: H2O2 production in energized hepatic mitochondria; experiment: Mitochondrial H2O2 production; type: biochemical, rat; settings: DCFDA, Fig. 2B
In short: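 DCFDA (8 μmol/L) added to energized rat hepatic mitochondria (1 mg/mL) in standard medium (sucrose 250, HEPES 10, glutamate 10, malate 5 mmol/L; pH 7.4). Test compound added; incubated 15 or 30 min in the dark at 25 °C. Fluorescence ex 485/em 521 nm, expressed as percent of control. Mean±SEM, three independent experiments.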

mitochondrial SOD = experiment: Mitochondrial SOD activity; type: biochemical, rat; settings: 10 μmol/L, 15 and 30 min
In short: (§2)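 Energized liver mitochondria from male Wistar rats incubated with test compound (10 μmol/L) for 15 or 30 min. Then sonicated in 5 s pulses for 5 cycles. SOD, GSH-Px and CAT activities measured with commercial kits per instructions. Mean±SEM of three independent experiments.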

GSH-Px = experiment: Mitochondrial GSH-Px activity; type: biochemical, rat; settings: 10 μmol/L, 15 and 30 min
In short: as §2

CAT = target: T1, CAT (Rattus norvegicus, UniProt P04762); experiment: Mitochondrial CAT activity; type: biochemical; settings: 10 μmol/L, 15 and 30 min
T1 sequence (P04762 1-527): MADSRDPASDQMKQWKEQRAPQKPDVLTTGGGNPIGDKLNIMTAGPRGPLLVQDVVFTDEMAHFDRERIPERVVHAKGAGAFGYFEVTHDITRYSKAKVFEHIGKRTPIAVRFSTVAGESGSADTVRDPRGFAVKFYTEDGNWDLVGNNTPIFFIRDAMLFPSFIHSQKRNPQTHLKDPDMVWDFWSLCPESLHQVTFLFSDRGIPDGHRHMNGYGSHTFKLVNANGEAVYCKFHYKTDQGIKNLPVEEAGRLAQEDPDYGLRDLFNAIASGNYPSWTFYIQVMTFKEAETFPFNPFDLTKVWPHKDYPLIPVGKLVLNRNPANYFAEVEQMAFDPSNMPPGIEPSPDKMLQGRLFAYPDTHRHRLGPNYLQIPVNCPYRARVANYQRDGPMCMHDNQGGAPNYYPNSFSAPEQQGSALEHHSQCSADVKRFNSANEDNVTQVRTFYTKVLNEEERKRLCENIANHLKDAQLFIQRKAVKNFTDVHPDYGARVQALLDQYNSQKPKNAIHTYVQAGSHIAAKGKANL
In short: as §2

`O=C(O)/C=C/c1ccc(O)c(O)c1` [CaA, caffeic acid] was tested, and the “inhibition of lipid peroxidation at 6 μmol/L” value [1] was “ineffective”, the “effect on lipid peroxidation, various concentrations” value ([1]; Fig. 1A) was “no effect” and the IC50 ([2]; Homo sapiens, HepG2, 24 h, read-out: IC50 HepG2 24 h, HepG2, 24 h, SRB) was 201 ± 3.88 µM. The IC50 ([2]; Homo sapiens, HepG2, 48 h, read-out: IC50 HepG2 48 h, HepG2, 48 h, SRB) was 93 ± 1.35 µM, the “TI 24 h” value [2] was 2.01 and the “TI 48 h” value [2] was 1.68. It also gave an IC50 (human hepatic L02 cells; Homo sapiens, L02, 24 h, read-out: IC50 L02 24 h) of 403 ± 18.9 µM, an IC50 (human hepatic L02 cells; Homo sapiens, L02, 48 h, read-out: IC50 L02 48 h) of 156 ± 8.83 µM and an IC50 ([3]; Homo sapiens, WI-38, 24 h, read-out: IC50 WI38 24 h) of 281 ± 9.47 µM. For the same compound, the IC50 ([3]; Homo sapiens, WI-38, 48 h, read-out: IC50 WI38 48 h) was 198 ± 7.78 µM, the “mitochondrial swelling with Ca2+” value ([4]; 10 μmol/L + 0.1 μmol/L Ca2+) was “failed to cause swelling” and the “induction of mitochondrial swelling at 10 μmol/L” value [4] was “neither MitoCA nor CaA induced swelling”. The “induction of cyt c release at 10 μmol/L” value [5] was “had no effects”.

`CCCC[P+](c1ccccc1)(c1ccccc1)c1ccccc1` [ButylTPP] was tested, and the “inhibition of lipid peroxidation at 6 μmol/L” value [1] was “ineffective”, the “effect on endogenous H2O2 levels at 10 μmol/L” value [6] was “did not affect” and the “effect on SOD activity” value (mitochondrial SOD) was “did not alter”. For the same compound, the “effect on GSH-Px activity” value (GSH-Px) was “did not alter”, the “effect on CAT activity” value (CAT) was “did not alter” and the “TI 24 h” value [2] was 4.76. The “TI 48 h” value [2] was 5.58, the IC50 ([2]; read-out: IC50 HepG2 24 h, HepG2, 24 h, SRB) was 25.4 ± 1.02 µM and the IC50 ([2]; read-out: IC50 HepG2 48 h, HepG2, 48 h, SRB) was 12.8 ± 0.87 µM. It also gave an IC50 (human hepatic L02 cells; read-out: IC50 L02 24 h, L02, 24 h, SRB) of 121 ± 9.97 µM, an IC50 (human hepatic L02 cells; read-out: IC50 L02 48 h, L02, 48 h, SRB) of 71.4 ± 6.64 µM and an IC50 ([3]; read-out: IC50 WI38 24 h, WI38, 24 h, SRB) of 179 ± 3.73 µM. The IC50 ([3]; read-out: IC50 WI38 48 h, WI38, 48 h, SRB) was 88.5 ± 3.95 µM, the “induction of mitochondrial swelling at 10 μmol/L” value [4] was “triggered swelling” and the “induction of cyt c release at 10 μmol/L” value [5] was “had no effects”.
